From PubChem BioAssay AID492968 (Southern Research Specialized Biocontainment Screening …, 2010)

System: HEp-2 viability, luminescence (CellTiter-Glo)
Test: viability loss in uninfected HEp-2 cells – cell-based, CellTiter-Glo luminescence, synthesized compounds, set 3, cytotoxicity control for RSV inhibitor project, dose response (AID 492968)
How it was run: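 Test system: HEp-2 cells; Amount: 10,595 cells/well; Medium: complete DMEM/F12 medium adjusted to pH 7.5; Doses: eight twofold dilutions, 50 to 0.39 µM final, 0.5% DMSO; Schedule: compound exposure of 6 days at 37 °C, 5% CO2; Signal: CellTiter-Glo luminescence for cell viability; Read-out: CC50 from 0–100-bounded four-parameter fit; Replicates: triplicate.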

Row | SMILES | CC50
1 | Cc1ccc(NC(=O)[C@@H]2CCCN2S(=O)(=O)c2cccc3cccnc23)cc1 | 27.1 µM
2 | Cc1cc(C)cc(NC(=O)[C@@H]2CCCN2S(=O)(=O)c2cccc3cccnc23)c1 | 31.6 µM
3 | Cc1ccccc1NC(=O)[C@@H]1CCCN1S(=O)(=O)c1cccc2cccnc12 | 45 µM
